According to ChEMBL document CHEMBL1123325, “Isomer-dependent cytostatic activity of bis(1-aziridinyl)cyclophosphazenes” (1986):

Key:
Assay type in all cases: functional
[1] = test system: L1210; test: In vitro inhibition dose (cytostatic activity) in L1210 mouse leukemia cells
[2] = test system: L5178Y; test: In vitro lowest active dose (LAD) in L5178Y mouse lymphoma cells
[3] = test system: Mus musculus; test: Compound was tested for percent median survival time of drug-treated mice over that of untreated control mice at dose of 175 mg/kg
Outline: (§1)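 10^5 L1210 leukemia cells from in vitro suspension culture were injected into male (BALB/c × DBA/2)F1 (CDF1) mice as intraperitoneal leukemia. Dosing began 24 h later, with 5 mice per dose and 10 untreated controls. Survival times were recorded. The value is the median survival time of treated mice as a percent of untreated controls (T/C%), with 60-day long-term survivors noted.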

[4] = test system: L1210; test: Tested in vivo for 50% lethal dose in L1210 mouse leukemia cells
[5] = test system: Mus musculus; test: Tested for percent median survival time of drug-treated mice over that of untreated control mice at dose of 200 mg/kg; outline: as §1
[6] = test system: Mus musculus; test: Tested for percent median survival time of drug-treated mice over that of untreated control mice at dose of 40 mg/kg; outline: as §1
[7] = test system: Mus musculus; test: Compound was tested for percent median survival time of drug-treated mice over that of untreated control mice at dose of 20 mg/kg; outline: as §1
[8] = test system: Mus musculus; test: Compound was tested for percent median survival time of drug-treated mice over that of untreated control mice at dose of 900 mg/kg; outline: as §1
[9] = test system: Mus musculus; test: Compound was tested for percent median survival time of drug-treated mice over that of untreated control mice at dose of 600 mg/kg; outline: as §1
[10] = test system: Mus musculus; test: Compound was tested for percent median survival time of drug-treated mice over that of untreated control mice at dose of 160 mg/kg; outline: as §1
[11] = test system: Mus musculus; test: Compound was tested for percent median survival time of drug-treated mice over that of untreated control mice at dose of 140 mg/kg; outline: as §1
[12] = test system: Mus musculus; test: Compound was tested for percent median survival time of drug-treated mice over that of untreated control mice at dose of 180 mg/kg; outline: as §1
[13] = test system: Mus musculus; test: Compound was tested for percent median survival time of drug-treated mice over that of untreated control mice at dose of 70 mg/kg; outline: as §1
[14] = test system: Mus musculus; test: Compound was tested for percent median survival time of drug-treated mice over that of untreated control mice at dose of 100 mg/kg; outline: as §1
[15] = test system: Mus musculus; test: Compound was tested for percent median survival time of drug-treated mice over that of untreated control mice at dose of 150 mg/kg; outline: as §1
[16] = test system: Mus musculus; test: Compound was tested for percent median survival time of drug-treated mice over that of untreated control mice at dose of 60 mg/kg; outline: as §1
[17] = test system: Mus musculus; test: Compound was tested for percent median survival time of drug-treated mice over that of untreated control mice at dose of 80 mg/kg; outline: as §1
[18] = test system: Mus musculus; test: Compound was tested for percent median survival time of drug-treated mice over that of untreated control mice at dose of 120 mg/kg; outline: as §1
[19] = test system: Mus musculus; test: Compound was tested for percent median survival time of drug-treated mice over that of untreated control mice at dose of 35 mg/kg; outline: as §1
[20] = test system: Mus musculus; test: Compound was tested for percent median survival time of drug-treated mice over that of untreated control mice at dose of 90 mg/kg; outline: as §1
[21] = test system: Mus musculus; test: Compound was tested for percent median survival time of drug-treated mice over that of untreated control mice at dose of 110 mg/kg; outline: as §1
[22] = test system: Mus musculus; test: Compound was tested for percent median survival time of drug-treated mice over that of untreated control mice at dose of 300 mg/kg; outline: as §1
[23] = test system: Mus musculus; test: Compound was tested for percent median survival time of drug-treated mice over that of untreated control mice at dose of 350 mg/kg; outline: as §1
[24] = test system: Mus musculus; test: Compound was tested for percent median survival time of drug-treated mice over that of untreated control mice at dose of 30 mg/kg; outline: as §1
[25] = test system: Mus musculus; test: Compound was tested for percent median survival time of drug-treated mice over that of untreated control mice at dose of 50 mg/kg; outline: as §1
[26] = test system: Mus musculus; test: Compound was tested for percent median survival time of drug-treated mice over that of untreated control mice at dose of 800 mg/kg; outline: as §1
[27] = test system: Mus musculus; test: Compound was tested for percent median survival time of drug-treated mice over that of untreated control mice at dose of 400 mg/kg; outline: as §1

Row | SMILES | ID50 [1] | LAD [2] | LD50 [4] | other results
1 | CN(C)P1(N(C)C)=N[P@](N(C)C)(N2CC2)=NP(N(C)C)(N(C)C)=N[P@](N(C)C)(N2CC2)=N1 | 5.5e-06 M l-1 | 4e-06 M l-1 | – | –
2 | O=S1(N2CC2)=NP(N2CC2)(N2CC2)=NP(N2CC2)(N2CC2)=N1 (configuration not stated) | 1.06e-05 M l-1 | – | 250 mg/kg | T/C [3]: 188%; T/C [5]: 163%
3 | C1CN1P1(N2CC2)=NP(N2CC2)(N2CC2)=NP(N2CC2)(N2CC2)=N1 | 2e-06 M l-1 | – | 50 mg/kg | T/C [6]: 163%; T/C [7]: 200%
4 | C1CN(P2(N3CCOCC3)=N[P@](N3CCOCC3)(N3CC3)=N[P@@](N3CCOCC3)(N3CC3)=N2)CCO1 | 2.47e-05 M l-1 | 3e-05 M l-1 | 800 mg/kg | T/C [8]: 163%; T/C [9]: 163%
5 | CN(C)P1(N(C)C)=NP(N(C)C)(N(C)C)=NP(N(C)C)(N2CC2)=NP(N(C)C)(N(C)C)=N1 (configuration not stated) | 1.21e-05 M l-1 | 6.4e-05 M l-1 | – | –
6 | C1CCN(P2(N3CCCC3)=NP(N3CC3)(N3CC3)=NP(N3CC3)(N3CC3)=N2)C1 | 2.7e-06 M l-1 | – | 220 mg/kg | T/C [10]: 178%; T/C [5]: 211%
7 | C1CN(P2(N3CCOCC3)=NP(N3CCOCC3)(N3CCOCC3)=NP(N3CC3)(N3CC3)=N2)CCO1 | 0.00013 M l-1 | 0.00012 M l-1 | – | –
8 | CNP1(NC)=NP(NC)(NC)=NP(N2CC2)(N2CC2)=NP(NC)(NC)=N1 | 6.5e-06 M l-1 | 1.8e-05 M l-1 | – | –
9 | C1CN(P2(N3CCOCC3)=NP(N3CCOCC3)(N3CCOCC3)=NP(N3CCOCC3)(N3CC3)=N2)CCO1 (configuration not stated) | >0.00025 M l-1 | >0.0003 M l-1 | – | –
10 | C1CCN(P2(N3CCCCC3)=NP(N3CC3)(N3CC3)=NP(N3CC3)(N3CC3)=N2)CC1 | 3.6e-06 M l-1 | – | 250 mg/kg | T/C [5]: 156%
11 | C1CN(P2(N3CCOCC3)=N[P@](N3CCOCC3)(N3CC3)=N[P@](N3CCOCC3)(N3CC3)=N2)CCO1 | 3.35e-05 M l-1 | 6e-05 M l-1 | – | –
12 | CNP1(NC)=N[P@](NC)(N2CC2)=NP(NC)(NC)=N[P@@](NC)(N2CC2)=N1 | 4.6e-06 M l-1 | 5e-07 M l-1 | 200 mg/kg | T/C [11]: 333%; T/C [12]: 311%; T/C [13]: 289%; T/C [14]: 244%
13 | CNP1(NC)=N[P@@](NC)(N2CC2)=NP(NC)(NC)=N[P@@](NC)(N2CC2)=N1 | 4.6e-06 M l-1 | 5e-07 M l-1 | 200 mg/kg | T/C [15]: 200%; T/C [5]: 213%
14 | CNP1(NC)=N[P@](NC)(N2CC2)=N[P@](NC)(N2CC2)=N1 | 5e-06 M l-1 | 1e-06 M l-1 | 70 mg/kg | T/C [16]: 275%; T/C [17]: 175%; T/C [6]: 250%
15 | CN(C)P1(N(C)C)=N[P@](N(C)C)(N2CC2)=NP(N(C)C)(N(C)C)=N[P@@](N(C)C)(N2CC2)=N1 | 7.5e-06 M l-1 | 1e-06 M l-1 | 150 mg/kg | T/C [10]: <100%; T/C [18]: 125%
16 | CN(C)P1(N(C)C)=NP(N(C)C)(N(C)C)=NP(N2CC2)(N2CC2)=N1 | 1.95e-05 M l-1 | 2e-05 M l-1 | – | –
17 | CNP1(N2CC2)=NP(N2CC2)(N2CC2)=NP(N2CC2)(N2CC2)=N1 (configuration not stated) | 1.2e-06 M l-1 | – | 45 mg/kg | T/C [19]: 188%; T/C [6]: 188%
18 | CNP1(NC)=NP(NC)(NC)=N[P@@](NC)(N2CC2)=N[P@](NC)(N2CC2)=N1 | 1.8e-06 M l-1 | 2e-06 M l-1 | 100 mg/kg | T/C [16]: 275%; T/C [17]: 263%; T/C [6]: 238%; T/C [14]: 213%
19 | CN(C)P1(N(C)C)=NP(N(C)C)(N(C)C)=NP(N2CC2)(N2CC2)=NP(N(C)C)(N(C)C)=N1 | 1.19e-05 M l-1 | 2e-06 M l-1 | – | –

Row | SMILES | ID50 [1] | LAD [2] | LD50 [4] | other results
20 | CNP1(NC)=NP(NC)(NC)=NP(NC)(N2CC2)=NP(NC)(NC)=N1 (configuration not stated) | 5.69e-05 M l-1 | 0.00015 M l-1 | – | –
21 | CN(C)P1(N(C)C)=NP(N(C)C)(N(C)C)=N[P@@](N(C)C)(N2CC2)=N[P@](N(C)C)(N2CC2)=N1 | 6.6e-06 M l-1 | 2e-06 M l-1 | – | –
22 | C1CCN([P@@]2(N3CC3)=NP(N3CC3)(N3CC3)=N[P@@](N3CCCCC3)(N3CC3)=N2)CC1 | 2.1e-06 M l-1 | – | 140 mg/kg | T/C [20]: 167%; T/C [21]: 189%
23 | C1CN([P@@]2(N3CC3)=NP(N3CC3)(N3CC3)=N[P@@](N3CCOCC3)(N3CC3)=N2)CCO1 | 4.7e-06 M l-1 | – | 250 mg/kg | T/C [10]: 213%; T/C [5]: 200%
24 | C1CCN(P2(N3CCCC3)=NP(N3CCCC3)(N3CCCC3)=NP(N3CC3)(N3CC3)=N2)C1 | 1.86e-05 M l-1 | 4e-06 M l-1 | – | –
25 | CN(C)P1(N(C)C)=N[P@@](N(C)C)(N2CC2)=N[P@](N(C)C)(N2CC2)=N1 | 2.9e-06 M l-1 | 5e-07 M l-1 | – | –
26 | C1CN(P2(N3CCOCC3)=NP(N3CC3)(N3CC3)=NP(N3CC3)(N3CC3)=N2)CCO1 | 5.8e-06 M l-1 | – | 400 mg/kg | T/C [22]: 175%; T/C [23]: 200%
27 | C1CCN(P2(N3CCCC3)=N[P@](N3CCCC3)(N3CC3)=N[P@](N3CCCC3)(N3CC3)=N2)C1 | 6.7e-06 M l-1 | 1e-06 M l-1 | – | –
28 | CN(C)P1(N(C)C)=N[P@](N(C)C)(N2CC2)=N[P@](N(C)C)(N2CC2)=N1 | 7.3e-06 M l-1 | 5e-07 M l-1 | – | –
29 | CNP1(NC)=N[P@@](NC)(N2CC2)=N[P@](NC)(N2CC2)=N1 | 3.3e-06 M l-1 | 1e-06 M l-1 | 50 mg/kg | T/C [24]: 200%; T/C [25]: 289%; T/C [6]: 222%
30 | CCOC(=O)CNP1(NCC(=O)OCC)=NP(N2CC2)(N2CC2)=NP(N2CC2)(N2CC2)=N1 | 7.2e-06 M l-1 | – | 170 mg/kg | T/C [15]: <100%; T/C [18]: 125%
31 | C1CCN(P2(N3CCCC3)=NP(N3CCCC3)(N3CCCC3)=NP(N3CCCC3)(N3CC3)=N2)C1 (configuration not stated) | 4.43e-05 M l-1 | 1.2e-05 M l-1 | – | –
32 | CN(C)P1(N(C)C)=NP(N(C)C)(N(C)C)=NP(N(C)C)(N2CC2)=N1 (configuration not stated) | >0.00025 M l-1 | >0.0003 M l-1 | – | –
33 | C1CCN(P2(N3CC3)=NP(N3CC3)(N3CC3)=NP(N3CC3)(N3CC3)=N2)CC1 (configuration not stated) | 1.5e-06 M l-1 | – | 80 mg/kg | T/C [16]: 175%; T/C [13]: 213%
34 | C1CCN(P2(N3CCCC3)=N[P@@](N3CCCC3)(N3CC3)=N[P@](N3CCCC3)(N3CC3)=N2)C1 | 4.8e-06 M l-1 | 1e-06 M l-1 | – | –
35 | CN[P@@]1(N)=NP(N2CC2)(N2CC2)=N[P@](N)(NC)=N1 | 5.05e-05 M l-1 | 8e-06 M l-1 | – | –
36 | CNP1(NC)=NP(NC)(NC)=NP(NC)(N2CC2)=N1 (configuration not stated) | >0.00025 M l-1 | 0.0002 M l-1 | 800 mg/kg | T/C [8]: 225%; T/C [9]: 175%
37 | CNP1(NC)=NP(NC)(NC)=NP(N2CC2)(N2CC2)=N1 | 2.78e-05 M l-1 | 8e-06 M l-1 | 600 mg/kg | T/C [26]: 188%; T/C [9]: 150%; T/C [27]: 163%
